Laboratory results: ChEMBL document CHEMBL4431316, “New 6-Aminoquinoxaline Derivatives with Neuroprotective Effect on Dopaminergic Neurons in Cellular and Animal Parkinson Disease Models” (J Med Chem, 2016)
Active and inactive are the calls of the source. No cut-off for these calls is given here.

Assays:
[1] = Neuroprotective activity in Sprague-Dawley rat DA neuron death PD model assessed as survival of Th immunopositive cells at 50 uM after 10 days by immunofluorescence assay; type: functional; conditions: 240 h, read-out: Survival
Method in brief: (§1)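 Midbrain cultures in which DA neurons die spontaneously and selectively through a mechanism involving immature astrocytes and calcium dyshomeostasis. Compounds were present for 10 days in vitro, screened at 50 µM (100 µM for one analog) and retested at 10 µM. dbcAMP 1 mM served as reference. Surviving TH+ neurons were counted and expressed as % of corresponding untreated control cultures.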

[2] = Neuroprotective activity in Sprague-Dawley rat DA neuron death PD model assessed as survival of Th immunopositive cells at 10 uM after 10 days by immunofluorescence assay relative to control; type: functional; conditions: 240 h, read-out: Survival; method in brief: as §1
Astrocyte [3] = test: Neuroprotective activity in Sprague-Dawley rat astrocytes assessed as effect on vimentin positive cell density and morphology at 10 uM by fluorescence microscopic method; type: functional, cell-based
Method in brief: (§2)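 Midbrain cultures labelled for vimentin, a glial marker. Density and morphology of glial cells scored semi-quantitatively by fluorescence microscopy. Compounds tested at 10 and 50 µM, one at 100 µM; dbcAMP as reference.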

Astrocyte [4] = test: Neuroprotective activity in Sprague-Dawley rat astrocytes assessed as effect on vimentin positive cell density and morphology at 50 uM by fluorescence microscopic method; type: functional, cell-based; method in brief: as §2
Astrocyte [5] = test: Neuroprotective activity in Sprague-Dawley rat astrocytes assessed as [methyl-3H]thymidine incorporation at 10 to 50 uM after 8 days by liquid scintillation counting assay relative to control; type: functional
Method in brief: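 Glial proliferation in midbrain cultures measured as [methyl-3H]-thymidine incorporation at 8 DIV, with test compound 10-50 µM. DbcAMP 1 mM as positive control. Expressed as % of control.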

Rattus norvegicus [6] = species on record: Rattus norvegicus; test: Neuroprotective activity in Sprague-Dawley rat DA neuron death PD model assessed as increase in [2,5,6-3H]DA uptake at 10 to 50 uM after 10 days by liquid scintillation counting spectrometric analysis; type: functional
Method in brief: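 Midbrain cultures in which DA neurons die spontaneously and selectively. Treated with test compound (10-50 µM) or dbcAMP (1 mM, reference) up to 10 DIV. Tritium-labeled DA uptake quantified as a marker of DA cell function and differentiation. Uptake rate per TH+ neuron also derived. *P < 0.05 vs control.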

Rattus norvegicus [7] = species on record: Rattus norvegicus; test: Neuritogenic activity in Sprague-Dawley rat DA neuron death PD model assessed as development of neurite network in Th immunopositive cells at 10 to 50 uM after 10 days by microscopic analysis relative to control; type: functional, cell-based
Method in brief: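 Midbrain cultures treated or not with test compound (10-50 µM) for 10 DIV, then immunostained for TH. Neuritic network of TH+ neurons examined microscopically against control neurons. DbcAMP 1 mM as reference protective molecule.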

Rattus norvegicus [8] = species on record: Rattus norvegicus; test: Neuroprotective activity in Sprague-Dawley rat DA neuron death PD model assessed as inhibition of calcium mobilization at 50 uM after 10 days in presence of RyR channel blocker dantrolene; type: functional
Rattus norvegicus [9] = species on record: Rattus norvegicus; test: Neuroprotective activity in Sprague-Dawley rat DA neuron death PD model assessed as inhibition of calcium mobilization at 50 uM after 10 days in presence of L-type voltage gated calcium channel blocker nifedipine; type: functional
Rattus norvegicus [10] = species on record: Rattus norvegicus; test: Neuroprotective activity in Sprague-Dawley rat DA neuron death PD model assessed as survival of Th immunopositive cells at 50 uM after 10 days in presence of anti-GDNF antibody by immunofluorescence assay; type: functional
Rattus norvegicus [11] = species on record: Rattus norvegicus; test: Neuroprotective activity in Sprague-Dawley rat DA neuron death PD model assessed as survival of Th immunopositive cells treated at 10 to 50 uM in presence of GDNF for 10 days followed by deprivation of GDNF for next 5 days by immunofluorescence assay; type: functional
Method in brief: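 Midbrain cultures kept with GDNF (20 ng/ml) for 10 days, then deprived of GDNF from 11 to 15 DIV, with test compound 10-50 µM. TH+ neurons counted and compared with cultures kept on GDNF to 15 DIV. P < 0.05 vs GDNF-treated and vs GDNF-deprived cultures.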

Rattus norvegicus [12] = species on record: Rattus norvegicus; test: Antioxidant activity in Sprague-Dawley rat DA neuron assessed as reduction in ferrous iron-mediated neuron death at 5 uM; type: functional
Method in brief: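 Midbrain cultures with DA cell death driven by a Fenton-type reaction, ferrous iron reacting with molecular oxygen in the medium (chronic oxidative stress). Test compound 1-10 µM; desferrioxamine 10 µM as positive control. Readout is DA neuron (TH+) survival. P < 0.05 vs control cultures.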

Mus musculus [13] = test: (§3) Neuroprotective activity against MPTP-induced C57BL/6 mouse SN DA neuron toxicity model assessed as survival of Th immunopositive cells at 25 mg/kg/day, po bid pretreated for 3 days followed by MPTP challenge and further administration of compound up to day 11 by immunohistochemical analysis (reference value: 61 +/- 5%); type: functional; conditions: C57BL/6, po
Method in brief: (§4)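 C57BL/6 mice given sub-chronic MPTP treatment. Test agent given per os twice daily (2x25 or 2x50 mg/kg/day) for 11 days. TH+ neurons counted in one hemisphere per mouse. Expressed as % of vehicle-treated mice, mean ± SEM, n=9-12.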

Mus musculus [14] = test: as §3, with “50” for “25”, “relative to control” for “(reference value: 61 +/- 5%)”; type: functional; conditions: C57BL/6, po; method in brief: as §4
[15] = molecular target: T1, Amine oxidase [flavin-containing] B (Rattus norvegicus, UniProt P19643); test: Inhibition of rat mitochondrial MAO-B using DAB as substrate incubated for 30 mins by HPLC analysis
T1 sequence (P19643 whole entry): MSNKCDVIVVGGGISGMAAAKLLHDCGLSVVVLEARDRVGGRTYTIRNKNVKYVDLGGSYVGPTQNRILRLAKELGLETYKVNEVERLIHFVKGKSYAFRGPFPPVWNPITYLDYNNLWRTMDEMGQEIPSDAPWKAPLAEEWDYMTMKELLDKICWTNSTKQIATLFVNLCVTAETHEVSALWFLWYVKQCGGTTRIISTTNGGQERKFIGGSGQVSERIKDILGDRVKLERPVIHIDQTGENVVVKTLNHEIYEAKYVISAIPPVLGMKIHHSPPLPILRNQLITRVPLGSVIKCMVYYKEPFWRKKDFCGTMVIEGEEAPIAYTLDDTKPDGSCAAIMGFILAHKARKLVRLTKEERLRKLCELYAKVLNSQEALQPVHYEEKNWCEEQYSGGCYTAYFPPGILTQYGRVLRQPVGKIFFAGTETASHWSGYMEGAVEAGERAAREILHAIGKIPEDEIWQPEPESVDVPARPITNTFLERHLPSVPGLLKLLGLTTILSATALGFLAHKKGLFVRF

Mus musculus [16] = test: Neuroprotective activity against MPTP-induced C57BL/6 mouse DA neuron toxicity model assessed as restoration of striatal DA level at 25 mg/kg/day, po bid pretreated for 3 days followed by MPTP challenge and further administration of compound up to day 11 by HPLC method (reference value: 28 +/- 2%); type: functional
Mus musculus [17] = test: Neuroprotective activity against MPTP-induced C57BL/6 mouse DA neuron toxicity model assessed as restoration of striatal HVA level at 25 mg/kg/day, po bid pretreated for 3 days followed by MPTP challenge and further administration of compound up to day 11 by HPLC method (reference value: 53 +/- 3%); type: functional
Mus musculus [18] = test: Neuroprotective activity against MPTP-induced C57BL/6 mouse DA neuron toxicity model assessed as reduction of striatal DA turnover at 25 mg/kg/day, po bid pretreated for 3 days followed by MPTP challenge and further administration of compound up to day 11 by HPLC method; type: functional; set-up: scale not given: the % may be the effect or the level left
Mus musculus [19] = test: Neuroprotective activity against MPTP-induced C57BL/6 mouse DA neuron toxicity model assessed as restoration of striatal DA level at 50 mg/kg/day, po bid pretreated for 3 days followed by MPTP challenge and further administration of compound up to day 11 by HPLC method; type: functional, organism-based
Mus musculus [20] = test: Neuroprotective activity against MPTP-induced C57BL/6 mouse DA neuron toxicity model assessed as restoration of striatal HVA level at 50 mg/kg/day, po bid pretreated for 3 days followed by MPTP challenge and further administration of compound up to day 11 by HPLC method; type: functional, organism-based
Mus musculus [21] = test: Neuroprotective activity against MPTP-induced C57BL/6 mouse DA neuron toxicity model assessed as decrease in striatal DOPAC level at 50 mg/kg/day, po bid pretreated for 3 days followed by MPTP challenge and further administration of compound up to day 11 by HPLC method; type: functional, organism-based

## Nc1ccc2ncc(-c3ccccc3)nc2c1
[1]
  viability at 50 µM: 226%
[2]
  viability at 10 µM: 152%
Astrocyte [3]
  Activity: inactive
Astrocyte [4]
  Activity: inactive
Astrocyte [5]
  Activity: 93.8%
Rattus norvegicus [6]
  Activity: Active
Rattus norvegicus [7]
  Activity: Active
Rattus norvegicus [8]
  inhibition: inactive
Rattus norvegicus [9]
  inhibition: Active
Rattus norvegicus [10]
  Activity: Active
Rattus norvegicus [11]
  Activity: Active
Rattus norvegicus [12]
  Activity: Active
Mus musculus [13]
  survival at 25 mg/kg/day: 78%
Mus musculus [14]
  survival at 50 mg/kg/day: 91%
[15]
  IC50: 513 µM
Mus musculus [16]
  Activity: 39%
Mus musculus [17]
  Activity: 64%
Mus musculus [18]
  Activity: 36%
Mus musculus [19]
  Activity: Active
Mus musculus [20]
  Activity: Active
Mus musculus [21]
  Activity: Active
